MT stabilize HCS: microtubule stabilization, imaging screen; HeLa tubulin immunostaining HCS, 24 h; share of cells brighter than vehicle mean+2SD; % tubulin-high responders, % at 10 µM; actives 0.83% (n = 200,000);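 active = plate Z-score above 3 for both tubulin-high and condensed-nucleus cell shares, with cell loss under 80%, at 10 µM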;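 also: anti alpha tubulin signal scored within the nucleus-defined area of each cell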
b-catenin transl: alters nuclear translocation of beta-catenin in HeLa cells. nuclear translocation activity, % at 5 µM. actives 0.3% (n = 190,000). immunofluorescence imaging;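 active = nuclear translocation activity above 50% at 5 µM, with a well cell count of 50 or more; inconclusive = wells under 50 cells across six images, flagged as toxic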;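 also: per-cell ratio of nuclear to cytoplasmic median beta-catenin stain intensity; plate controls were DMSO negative control for no effect and GSK-3 inhibitor IX positive control for full effect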
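Signal – beta-catenin immunofluorescence imaging with DAPI · Test system – human HeLa cell line · Dosing – 5 µM primary single dose, 0.1% DMSO, 0.02–20 µM confirmation series · Measure – % activation, nuclear-to-cytoplasmic median beta-catenin signal ratio per cell · Incubation – 24 h compound exposure at 37°C, 5% CO2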
Lmaj promast: inhibitors of Leishmania major promastigote growth | Leishmania major promastigotes, resazurin fluorescence viability | inhibition, % at 10 µM | actives 9% (n = 200,000) | AID 1063; in the data active = inhibition above about 50%;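 also: promastigotes grown with compound for 44 hours at 28 °C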
Dynein transport: blocks dynein driven cargo transport along microtubules | 3617.4 mouse cells, GR-EGFP nuclear translocation imaging; test concentration mostly 20 µM; stimulated with dexamethasone, 1 µM; stronger effect = lower value | z-score, hits read low | actives 0.47% (n = 220,000) | AID 1381;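 active = plate z-score of nuclear minus cytoplasmic receptor signal below a set negative limit, without overly bright fluorescence or cell loss, cut at about -3.5 in these data, passing the limit was not always enough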;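 also: z-score of nuclear minus cytoplasmic ring GR-EGFP intensity difference per well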
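Buffer or medium – tet-free medium with charcoal-stripped serum · Signal – automated 10x imaging of fixed Hoechst-stained cells · Also added – dexamethasone agonist, 1.0 µM final, for 30 min · Incubation – induction 48 h, compound 1 h, agonist 30 min · Read-out – GR-EGFP nuclear translocation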
HSV replic up: increases HSV replication in cells | actives 0.005% (n = 220,000) | maximum fold increase | HSV replication augmentation in cells, fold increase; in the data active = maximum fold increase above about 1.5; inconclusive = no clear call, values can overlap the other calls; tested in PC3 cells
Numbers without * were called inactive. In the library only some 8.9% were active in any assay of this set; here they are far more common.

`CC(C)Cn1c(C(C)C)nc([N+](=O)[O-])c1Sc1ccc(Cl)cn1` gave MT stabilize HCS 6, Lmaj promast 41, Dynein transport -0.013 and HSV replic up inactive.
CC(/C=N/Nc1nc(N2CCCCC2)nc(N2CCCCC2)n1)=C\c1ccccc1 was read as MT stabilize HCS 3, b-catenin transl 1, Lmaj promast 19, Dynein transport -0.38 and HSV replic up inactive.
Cn1c(/C(C#N)=C/C2CC=CCC2)nc2ccccc21 (stereo not given) was read as MT stabilize HCS 5, b-catenin transl 2, Lmaj promast 79*, Dynein transport -1.6 and HSV replic up inactive.
Cc1ccc(C2Nc3ccccc3C(=O)N2Cc2ccco2)cc1 (stereo not given) was read as MT stabilize HCS 18*, b-catenin transl 5, Lmaj promast 17, Dynein transport 1.3 and HSV replic up inactive.
Screening CCOC(=O)c1c(NC(=O)CNCCOC)sc2c1CCCC2 returned MT stabilize HCS 3, b-catenin transl 2, Lmaj promast 7, Dynein transport -0.77 and HSV replic up inactive.
For CCN(CC)C(=O)C1CCN(S(=O)(=O)c2cccc3nonc23)CC1 the results were MT stabilize HCS 1, b-catenin transl -1, Lmaj promast -4, Dynein transport 0.08 and HSV replic up inactive.
For O=C(Nc1nc(-c2ccc(S(=O)(=O)N3CCCC3)cc2)cs1)C1COc2ccccc2O1 (stereo not given) the results were MT stabilize HCS 4, Lmaj promast 84*, Dynein transport -1.3 and HSV replic up inactive.
COc1cc(CNCc2cccnc2)ccc1OCC(=O)NC1CCCCC1 was read as MT stabilize HCS 2, b-catenin transl -1, Lmaj promast 86*, Dynein transport 0.6 and HSV replic up inactive.
Screening COc1cccc(OCC(O)CN2CCN(CCN3C(=O)c4cccc5cccc(c45)C3=O)CC2)c1 (stereo not given) returned MT stabilize HCS 6, b-catenin transl 2, Lmaj promast 100*, Dynein transport 1.1 and HSV replic up inactive.
Screening O=[N+]([O-])c1nn(-c2ccccc2)n(O)c1=NCCc1ccccc1 returned MT stabilize HCS 1, b-catenin transl -4, Lmaj promast 91*, Dynein transport 0.65 and HSV replic up inactive.
`c1ccc(-n2ncc3c(NCCCN4CCOCC4)ncnc32)cc1` gave MT stabilize HCS 2, b-catenin transl 1, Lmaj promast -4, Dynein transport -0.56 and HSV replic up inactive.
CCCN(CCC(=O)Nc1ccccc1F)CC1CC1 was read as MT stabilize HCS 4, b-catenin transl 3, Lmaj promast 3, Dynein transport -1.4 and HSV replic up inactive.
CC1(C)C2CCC1(CS(=O)(=O)Nc1ccc(S(=O)(=O)NC3CCCCC3)cc1)C(=O)C2 (stereo not given) was read as MT stabilize HCS 2, b-catenin transl -3, Lmaj promast 6, Dynein transport -0.0049 and HSV replic up inactive.
O=C(NC1CCCCC1)C(c1cccs1)N(Cc1cccs1)C(=O)c1cccs1 (stereo not given) was read as MT stabilize HCS 3, b-catenin transl 1, Lmaj promast 99*, Dynein transport 1.8 and HSV replic up inactive.
`CCOC(=O)c1[nH]c2ccc(OC)cc2c1NC(=S)N1CCN(c2cccc(Cl)c2)CC1` gave MT stabilize HCS 5, b-catenin transl -2, Lmaj promast -5, Dynein transport 0.59 and HSV replic up inactive.
Screening Cc1ccc(NC(=S)N(CCN(C)C)Cc2cc3cc(C)ccc3[nH]c2=O)cc1 returned MT stabilize HCS 2, b-catenin transl 0, Lmaj promast 44, Dynein transport 2.1 and HSV replic up inactive.
`Cc1ccc(Nc2c(-c3ccccn3)nc3cccc(C)n23)cc1` gave MT stabilize HCS 3, Lmaj promast 101*, Dynein transport -0.56 and HSV replic up inactive.
`CCN1/C(=C/c2ccc3ccccc3[n+]2CC)C=Cc2ccccc21` gave MT stabilize HCS 4, Lmaj promast 101*, Dynein transport 2 and HSV replic up inactive.
COc1ccc(/C=N/NC(=O)CNC(=O)c2ccc(S(=O)(=O)N3CCOCC3)cc2)cc1OC was read as MT stabilize HCS 6, b-catenin transl 0, Lmaj promast -8, Dynein transport -0.71 and HSV replic up inactive.
For O=C(OCC(=O)N1CCN(C(=O)c2ccco2)CC1)c1ccccc1 the results were MT stabilize HCS 5, b-catenin transl -4, Lmaj promast -2, Dynein transport -0.17 and HSV replic up inactive.
`COc1ccc(-n2c(-c3ccc(Cl)cc3)c[n+]3c2CCCCC3)cc1` gave b-catenin transl 0, Dynein transport -0.28 and HSV replic up inactive.
Screening Oc1ccccc1/C=N/Nc1ccnc(SCc2ccccc2)n1 returned MT stabilize HCS 5, b-catenin transl 0, Lmaj promast 96*, Dynein transport 3 and HSV replic up inactive.
`Cc1cc(C)c2[nH]c(=O)c(CN(Cc3ccc4c(c3)OCO4)Cc3nnnn3C3CCCC3)cc2c1` gave MT stabilize HCS 8, b-catenin transl -1, Lmaj promast 88*, Dynein transport -0.19 and HSV replic up inactive.
Screening CCC(=O)c1ccc(OCC(O)CN(C)C2CCCCC2)cc1 (stereo not given) returned MT stabilize HCS 3, Lmaj promast 92*, Dynein transport -0.079 and HSV replic up inactive.
Screening C=CCc1c(C)nc(SC)nc1Nc1ccc(C(C)=O)cc1 returned MT stabilize HCS 6, b-catenin transl 0, Lmaj promast 71*, Dynein transport -0.63 and HSV replic up inactive.
For Cc1ccc(S(=O)(=O)C2CCCCC2=O)cc1 (stereo not given) the results were MT stabilize HCS 3, b-catenin transl -5, Lmaj promast -10, Dynein transport -0.16 and HSV replic up inactive.
Screening CC1CN(CCCCOc2cccc(Oc3ccccc3)c2)CC(C)O1 (stereo not given) returned MT stabilize HCS 5, b-catenin transl 6, Lmaj promast -4, Dynein transport 0.4 and HSV replic up inactive.
`COc1ccc(-n2c(SCC(=O)NCCCN3CCCC3=O)nnc2C(C)N2CCCCC2)cc1` (stereo not given) gave MT stabilize HCS 3, b-catenin transl -3, Lmaj promast 13, Dynein transport 0.37 and HSV replic up inactive.
For COc1ccc(S(=O)(=O)Oc2ccc3c(c2)O/C(=C\c2cccnc2)C3=O)cc1 the results were MT stabilize HCS 2, Lmaj promast 86*, Dynein transport 1.3 and HSV replic up inactive.
`CCOC(=O)N1CCC(NC(=O)c2ccccc2C(=O)O)CC1` gave b-catenin transl 0, Dynein transport 0.74 and HSV replic up inactive.
Screening Cc1ccc(CN=C(N)Nc2nc(C)cc(C)n2)cc1 returned MT stabilize HCS 12*, b-catenin transl 42, Lmaj promast 35, Dynein transport -0.79 and HSV replic up inactive.
Screening COc1ccc(C(=O)OCC(=O)N(C)C2CCS(=O)(=O)C2)cc1S(=O)(=O)N1CCCc2ccccc21 (stereo not given) returned MT stabilize HCS 2, b-catenin transl -1, Lmaj promast -5, Dynein transport -1.4 and HSV replic up inactive.

Source: PubChem BioAssay
